From ChEMBL document CHEMBL5678806, “NMS-P937, an orally available, specific small-molecule polo-like kinase 1 inhibitor with antitumor activity in solid and hematologic malignancies” (Mol Cancer Ther, 2012)
pIC50: −log10 of the molar value. Activity calls are given as the source filed them. No cut-off for these calls is given here.

Assays:
[1] = target: Serine/threonine-protein kinase pim-1 (Homo sapiens, UniProt P11309); assay: Inhibition of PIM1 (unknown origin) in presence of [gamma-33P]ATP
[2] = target: Protein kinase C beta type (Homo sapiens, UniProt P05771); assay: Inhibition of N-terminal His6-tagged recombinant human PKCbetaI (2 to end) expressed in Sf21 cells assessed as residual activity at 0.1 uM relative to control
SK-MEL-2 = assay: Antiproliferative activity against human SK-MEL-2 cells assessed as inhibition of cell growth incubated for 72 hrs by cell-titer glo assay; assay type: functional, cell-based; conditions: SK-MEL-2, 72 h
[3] = Antiproliferative activity against human CL-11 cells assessed as inhibition of cell growth incubated for 72 hrs by cell-titer glo assay; assay type: functional, cell-based; conditions: CL-11, 72 h
Summary of the method: (§1)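 Cells seeded 10,000–30,000/cm² (adherent) or 100,000/mL (suspension) in medium with 10% fetal calf serum; after 24 h treated in duplicate with serial dilutions for 72 h. Viable cells read by CellTiter-Glo luminescence; IC50 from sigmoidal fit; at least two independent experiments.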

[4] = target: Serine/threonine-protein kinase Nek6 (Homo sapiens, UniProt Q9HC98); assay: Inhibition of NEK6 (unknown origin) in presence of [gamma-33P]ATP
697 = assay: Antiproliferative activity against human 697 cells assessed as inhibition of cell growth incubated for 72 hrs by cell-titer glo assay; assay type: functional, cell-based; conditions: Homo sapiens, 697, 72 h; summary of the method: as §1
U2OS = assay: Effect on cell morphology in human U2OS cells assessed as increased number of rounded cells at 1 uM by time lapse microscopy analysis; assay type: functional, cell-based; conditions: time lower […], time upper 48.0 hrs, TDE = time-dependent effect
[5] = target: Maternal embryonic leucine zipper kinase (Homo sapiens) (UniProt Q14680); assay: Inhibition of MELK (unknown origin) at 10 micromol/L in presence of [gamma-33P]ATP relative to control; conditions: dose 10.0 µmol/L
Chain of Maternal embryonic leucine zipper kinase (Homo sapiens) (Q14680 whole entry, looked up): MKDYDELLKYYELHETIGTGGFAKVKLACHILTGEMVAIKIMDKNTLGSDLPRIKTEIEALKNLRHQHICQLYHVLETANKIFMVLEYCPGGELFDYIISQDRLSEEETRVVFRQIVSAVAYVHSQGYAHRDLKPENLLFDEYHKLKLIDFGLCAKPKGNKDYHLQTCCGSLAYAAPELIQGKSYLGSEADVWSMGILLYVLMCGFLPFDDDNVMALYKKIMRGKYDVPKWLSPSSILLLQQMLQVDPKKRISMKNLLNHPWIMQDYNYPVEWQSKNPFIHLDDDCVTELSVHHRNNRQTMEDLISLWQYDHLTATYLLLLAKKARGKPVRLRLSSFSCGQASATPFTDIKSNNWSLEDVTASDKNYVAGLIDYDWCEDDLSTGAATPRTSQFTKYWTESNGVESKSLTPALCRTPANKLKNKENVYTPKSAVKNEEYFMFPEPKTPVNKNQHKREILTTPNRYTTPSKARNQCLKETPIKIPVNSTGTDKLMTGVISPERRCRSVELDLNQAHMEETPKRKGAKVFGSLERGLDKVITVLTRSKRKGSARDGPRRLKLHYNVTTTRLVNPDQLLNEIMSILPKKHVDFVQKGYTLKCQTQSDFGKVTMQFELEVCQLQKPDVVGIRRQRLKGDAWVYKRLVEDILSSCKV

HT-29 = assay: Antitumor activity against human HT-29 cells xenografted in nu/nu mouse assessed as tumor growth inhibition at 45 mg/kg, po administered for 3 days and measured after 1 day relative to control; assay type: functional; conditions: HT-29, 72 h, time 3 day, read-out: TGI
[6] = target: Serine/threonine-protein kinase PAK 4 (Homo sapiens, UniProt O96013); assay: Inhibition of PAK4 (unknown origin) in presence of [gamma-33P]ATP
Chain of Serine/threonine-protein kinase PAK 4 (O96013 whole entry): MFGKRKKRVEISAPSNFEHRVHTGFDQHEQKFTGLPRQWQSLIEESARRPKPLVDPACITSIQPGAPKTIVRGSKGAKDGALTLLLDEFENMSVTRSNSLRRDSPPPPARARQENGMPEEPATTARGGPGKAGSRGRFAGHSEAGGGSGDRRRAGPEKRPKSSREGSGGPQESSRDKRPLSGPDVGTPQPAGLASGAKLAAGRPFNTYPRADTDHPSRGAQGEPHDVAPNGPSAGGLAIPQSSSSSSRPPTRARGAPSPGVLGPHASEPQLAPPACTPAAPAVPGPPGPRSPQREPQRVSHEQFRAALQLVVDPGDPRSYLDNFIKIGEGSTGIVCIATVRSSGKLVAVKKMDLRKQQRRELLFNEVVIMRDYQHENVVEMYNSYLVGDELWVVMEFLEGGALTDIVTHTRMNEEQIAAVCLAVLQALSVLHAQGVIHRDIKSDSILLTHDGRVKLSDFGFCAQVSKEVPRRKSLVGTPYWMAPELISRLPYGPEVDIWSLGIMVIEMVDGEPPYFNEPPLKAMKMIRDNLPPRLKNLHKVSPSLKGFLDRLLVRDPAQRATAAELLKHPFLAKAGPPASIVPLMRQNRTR

NCI-H1299 = assay: Antiproliferative activity against human NCI-H1299 cells assessed as inhibition of cell growth incubated for 72 hrs by cell-titer glo assay; assay type: functional, cell-based; conditions: NCI-H1299, 72 h
Summary of the method: (§2)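 Cells from ATCC or ECACC, kept in supplier-recommended medium with 1% penicillin-streptomycin at 37°C, 5% CO₂. Seeded at 10,000–30,000/cm² (adherent) or 100,000/mL (nonadherent) in medium with 10% fetal calf serum. Dosed after 24 h in duplicate with serial dilutions. Viable cells read by CellTiter-Glo 72 h later. IC50 from sigmoidal fit. At least two independent experiments.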

[7] = target: Tyrosine-protein kinase BTK (Homo sapiens) (UniProt Q06187); assay: Inhibition of N-terminal His6-tagged recombinant full-length human BTK expressed in baculovirus infected Sf21 cells assessed as residual activity at 1 uM relative to control
Chain of Tyrosine-protein kinase BTK (Homo sapiens) (Q06187 whole entry): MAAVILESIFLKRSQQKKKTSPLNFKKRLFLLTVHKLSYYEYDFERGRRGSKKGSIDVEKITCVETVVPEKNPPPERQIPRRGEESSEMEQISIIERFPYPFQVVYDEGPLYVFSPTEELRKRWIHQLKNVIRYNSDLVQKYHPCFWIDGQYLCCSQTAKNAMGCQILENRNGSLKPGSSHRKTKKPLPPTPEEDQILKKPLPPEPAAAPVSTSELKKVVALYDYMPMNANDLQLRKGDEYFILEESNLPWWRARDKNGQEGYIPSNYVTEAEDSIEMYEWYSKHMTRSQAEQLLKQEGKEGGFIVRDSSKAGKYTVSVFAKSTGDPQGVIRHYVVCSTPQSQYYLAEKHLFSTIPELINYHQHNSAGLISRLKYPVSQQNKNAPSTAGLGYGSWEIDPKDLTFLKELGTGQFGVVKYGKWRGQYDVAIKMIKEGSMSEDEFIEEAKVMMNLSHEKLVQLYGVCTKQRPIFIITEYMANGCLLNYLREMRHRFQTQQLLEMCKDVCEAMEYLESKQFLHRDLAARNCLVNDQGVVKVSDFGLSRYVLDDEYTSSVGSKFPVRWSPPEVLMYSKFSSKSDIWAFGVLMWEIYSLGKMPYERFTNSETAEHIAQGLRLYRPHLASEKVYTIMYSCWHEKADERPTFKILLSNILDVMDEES

HCC1954 = assay: Antiproliferative activity against human HCC1954 cells assessed as inhibition of cell growth incubated for 72 hrs by cell-titer glo assay; assay type: functional, cell-based; conditions: HCC1954, 72 h
Summary of the method: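 Cells seeded at 10,000–30,000/cm² (adherent) or 100,000/mL (nonadherent) in medium with 10% fetal calf serum; after 24 h, treated in duplicate with serial dilutions for 72 h. Viable cell number read by CellTiter-Glo luminescence; IC50 from sigmoidal fit; at least two independent experiments.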

DU-145 = assay: Antiproliferative activity against human DU-145 cells assessed as inhibition of cell growth incubated for 72 hrs by cell-titer glo assay; assay type: functional, cell-based; conditions: DU-145, 72 h; summary of the method: as §1
A2780 = assay: Antitumor activity against human A2780 cells xenografted in nu/nu mouse assessed as tumor growth inhibition at 60 mg/kg, po administered for 10 days; conditions: time 10.0 day
[8] = Inhibition of AUR1 (unknown origin) in presence of [gamma-33P]ATP; set-up: species or system Homo sapiens
[9] = target: G protein-coupled receptor kinase 6 (Homo sapiens) (UniProt P43250); assay: Inhibition of N-terminal 6His-tagged recombinant full-length human GRK6 expressed in baculovirus infected Sf21 cells assessed as residual activity at 1 uM relative to control
[10] = target: Serine/threonine-protein kinase pim-2 (Homo sapiens, UniProt Q9P1W9); assay: Inhibition of PIM2 (unknown origin) in presence of [gamma-33P]ATP
Chain of Serine/threonine-protein kinase pim-2 (Q9P1W9 whole entry): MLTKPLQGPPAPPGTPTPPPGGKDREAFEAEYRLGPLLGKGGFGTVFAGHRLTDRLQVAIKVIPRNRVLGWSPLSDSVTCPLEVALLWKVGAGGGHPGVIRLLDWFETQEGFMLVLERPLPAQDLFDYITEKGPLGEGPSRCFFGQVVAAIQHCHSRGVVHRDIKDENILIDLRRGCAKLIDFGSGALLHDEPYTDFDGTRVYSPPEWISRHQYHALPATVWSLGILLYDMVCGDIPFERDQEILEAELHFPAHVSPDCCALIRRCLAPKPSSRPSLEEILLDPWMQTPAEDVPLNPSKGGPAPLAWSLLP

C-33-A = assay: Antiproliferative activity against human C-33-A cells assessed as inhibition of cell growth incubated for 72 hrs by cell-titer glo assay; assay type: functional, cell-based; summary of the method: as §1
[11] = target: Rho-associated protein kinase 1 (Homo sapiens) (UniProt Q13464); assay: Inhibition of N-terminal His6-tagged recombinant human ROCK-I (17 to 535 residues) expressed in baculovirus infected Sf21 cells assessed as residual activity at 1 uM relative to control
[12] = target: Casein kinase I isoform gamma-3 (Homo sapiens) (UniProt Q9Y6M4); assay: Inhibition of N-terminal 6His-tagged recombinant human CK1gamma3 (1 to 330 residues) expressed in baculovirus infected Sf21 cells assessed as residual activity at 1 uM relative to control
Chain of Casein kinase I isoform gamma-3 (Homo sapiens) (Q9Y6M4 whole entry, looked up, the tested form may be a part, canonical isoform): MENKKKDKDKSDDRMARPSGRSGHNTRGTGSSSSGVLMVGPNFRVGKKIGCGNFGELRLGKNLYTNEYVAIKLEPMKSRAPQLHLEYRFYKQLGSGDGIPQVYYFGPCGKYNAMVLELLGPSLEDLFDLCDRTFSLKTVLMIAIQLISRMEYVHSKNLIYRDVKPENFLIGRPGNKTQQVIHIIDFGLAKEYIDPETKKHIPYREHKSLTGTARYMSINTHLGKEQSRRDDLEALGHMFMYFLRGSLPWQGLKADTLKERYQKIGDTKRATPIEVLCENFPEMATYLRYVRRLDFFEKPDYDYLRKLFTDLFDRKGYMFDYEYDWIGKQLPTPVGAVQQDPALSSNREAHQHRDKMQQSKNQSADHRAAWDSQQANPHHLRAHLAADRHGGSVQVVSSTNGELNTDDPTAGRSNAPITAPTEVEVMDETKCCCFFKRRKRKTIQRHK

NCI-H146 = assay: Antiproliferative activity against human NCI-H146 cells assessed as inhibition of cell growth incubated for 72 hrs by cell-titer glo assay; assay type: functional, cell-based; conditions: NCI-H146, 72 h; summary of the method: as §2
SN12C = assay: Antiproliferative activity against human SN12C cells assessed as inhibition of cell growth incubated for 72 hrs by cell-titer glo assay; assay type: functional, cell-based
BT-474 = assay: Antiproliferative activity against human BT-474 cells assessed as inhibition of cell growth incubated for 72 hrs by cell-titer glo assay; assay type: functional, cell-based; conditions: BT-474, 72 h; summary of the method: as §1
[13] = system: Angiopoietin-1 receptor (Homo sapiens), Q02763 [R849W]; assay: Inhibition of N-terminal His6-tagged recombinant human Tie2 (771 to end residues) R849W mutant expressed in baculovirus infected Sf21 cells assessed as residual activity at 0.1 uM relative to control
Chain of Angiopoietin-1 receptor (Homo sapiens), Q02763 [R849W] (Q02763 whole entry R849W): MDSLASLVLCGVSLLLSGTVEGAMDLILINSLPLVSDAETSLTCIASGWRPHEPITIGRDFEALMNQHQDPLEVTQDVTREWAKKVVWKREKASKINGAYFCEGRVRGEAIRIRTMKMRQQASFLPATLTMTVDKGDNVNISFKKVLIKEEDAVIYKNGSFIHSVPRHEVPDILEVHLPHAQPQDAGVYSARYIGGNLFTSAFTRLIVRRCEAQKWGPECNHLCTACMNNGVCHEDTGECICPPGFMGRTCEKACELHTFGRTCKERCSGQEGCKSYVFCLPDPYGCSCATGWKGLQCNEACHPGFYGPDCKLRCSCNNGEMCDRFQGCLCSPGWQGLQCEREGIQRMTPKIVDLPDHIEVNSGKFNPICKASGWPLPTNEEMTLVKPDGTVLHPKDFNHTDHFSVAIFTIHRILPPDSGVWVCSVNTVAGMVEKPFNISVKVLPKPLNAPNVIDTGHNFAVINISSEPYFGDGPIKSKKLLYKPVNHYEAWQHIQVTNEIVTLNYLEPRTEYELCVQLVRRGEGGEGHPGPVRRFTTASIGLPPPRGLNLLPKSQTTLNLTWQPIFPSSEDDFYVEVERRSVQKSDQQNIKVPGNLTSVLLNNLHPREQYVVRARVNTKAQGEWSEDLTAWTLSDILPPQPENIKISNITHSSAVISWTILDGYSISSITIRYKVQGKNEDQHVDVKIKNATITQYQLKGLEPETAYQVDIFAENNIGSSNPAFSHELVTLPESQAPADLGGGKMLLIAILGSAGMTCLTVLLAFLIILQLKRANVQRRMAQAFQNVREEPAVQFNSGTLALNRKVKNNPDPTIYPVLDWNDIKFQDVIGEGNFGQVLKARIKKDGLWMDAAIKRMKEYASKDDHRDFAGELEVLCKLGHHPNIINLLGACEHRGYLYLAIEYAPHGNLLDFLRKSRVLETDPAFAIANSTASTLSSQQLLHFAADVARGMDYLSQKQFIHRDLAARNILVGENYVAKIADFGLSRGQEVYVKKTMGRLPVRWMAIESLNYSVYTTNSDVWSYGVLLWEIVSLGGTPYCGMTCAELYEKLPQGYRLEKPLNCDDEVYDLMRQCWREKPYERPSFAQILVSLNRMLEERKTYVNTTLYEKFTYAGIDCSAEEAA

[14] = target: Tyrosine-protein kinase JAK1 (Homo sapiens, UniProt P23458); assay: Inhibition of JAK1 (unknown origin) in presence of [gamma-33P]ATP
Chain of Tyrosine-protein kinase JAK1 (P23458 whole entry): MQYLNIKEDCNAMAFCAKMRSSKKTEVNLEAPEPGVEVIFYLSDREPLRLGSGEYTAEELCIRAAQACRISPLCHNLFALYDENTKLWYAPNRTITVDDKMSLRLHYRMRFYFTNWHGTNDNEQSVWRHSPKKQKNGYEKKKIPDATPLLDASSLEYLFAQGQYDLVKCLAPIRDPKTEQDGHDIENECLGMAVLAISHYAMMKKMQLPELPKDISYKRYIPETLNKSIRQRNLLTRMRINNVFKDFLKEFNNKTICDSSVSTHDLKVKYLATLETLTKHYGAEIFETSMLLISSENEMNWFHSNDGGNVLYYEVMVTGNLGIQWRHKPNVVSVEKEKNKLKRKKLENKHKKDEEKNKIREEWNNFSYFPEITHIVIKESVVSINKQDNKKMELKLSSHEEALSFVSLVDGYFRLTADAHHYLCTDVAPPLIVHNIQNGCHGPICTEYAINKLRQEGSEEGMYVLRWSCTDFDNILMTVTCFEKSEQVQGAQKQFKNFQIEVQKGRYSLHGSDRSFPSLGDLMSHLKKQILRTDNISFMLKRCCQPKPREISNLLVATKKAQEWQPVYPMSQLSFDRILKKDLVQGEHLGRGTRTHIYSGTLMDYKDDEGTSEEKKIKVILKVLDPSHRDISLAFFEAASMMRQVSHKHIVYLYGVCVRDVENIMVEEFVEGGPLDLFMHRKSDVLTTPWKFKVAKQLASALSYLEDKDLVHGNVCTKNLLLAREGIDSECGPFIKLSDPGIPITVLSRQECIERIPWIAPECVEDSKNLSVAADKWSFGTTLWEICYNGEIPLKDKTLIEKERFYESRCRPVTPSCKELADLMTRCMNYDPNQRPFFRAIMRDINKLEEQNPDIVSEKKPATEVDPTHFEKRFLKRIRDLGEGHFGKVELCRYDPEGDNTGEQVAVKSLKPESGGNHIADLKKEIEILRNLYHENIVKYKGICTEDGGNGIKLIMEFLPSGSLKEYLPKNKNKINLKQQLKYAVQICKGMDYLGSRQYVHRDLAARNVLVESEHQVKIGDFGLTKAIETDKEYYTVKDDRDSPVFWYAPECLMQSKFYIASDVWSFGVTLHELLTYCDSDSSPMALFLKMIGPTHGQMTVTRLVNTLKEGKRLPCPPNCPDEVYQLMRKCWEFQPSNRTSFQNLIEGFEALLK

[15] = Half-life in male cynomolgus monkey at 5 mg/kg, iv by LC-MS analysis; assay type: ADME, organism-based, Macaca fascicularis; conditions: in vivo
[16] = Half-life in Beagle dog at 5 mg/kg, po by LC-MS analysis; assay type: ADME, organism-based, Canis lupus familiaris; conditions: in vivo
MOLM-13 = assay: Antiproliferative activity against human MOLM-13 cells assessed as inhibition of cell growth incubated for 72 hrs by cell-titer glo assay; assay type: functional, cell-based; conditions: MOLM-13, 72 h; summary of the method: as §2
[17] = Toxicity in nu/nu mouse xenografted with human HCT-116 cells assessed as body weight loss at 45 mg/kg, iv administered for 3 days; assay type: organism-based; conditions: in vivo, 72 h, time 3 day
SU-DHL-6 = assay: Antiproliferative activity against human SU-DHL-6 cells assessed as inhibition of cell growth incubated for 72 hrs by cell-titer glo assay; assay type: functional, cell-based; conditions: SU-DHL-6, 72 h

Compound CN1CCN(c2ccc(OC(F)(F)F)c(Nc3ncc4c(n3)-c3c(c(C(N)=O)nn3CCO)CC4)c2)CC1 [ONVANSERTIB] has a pIC50 [1] of less than 5.00, an Activity [2] of 85% and a pIC50 (SK-MEL-2) of 6.59. It also gave a pIC50 [3] of 6.86, a pIC50 [4] of less than 5.00 and a pIC50 697 of 7.59. The Activity (U2OS) was “Tde”, the inhibition [5] was 95.5% and the inhibition in vivo at 45 mg/kg (HT-29) was 72%. It also gave a pIC50 [6] of less than 5.00, a pIC50 (NCI-H1299) of 6.46 and an Activity [7] of 84%. For the same compound, the pIC50 (HCC1954) was 7.82, the pIC50 (DU-145) was 6.60 and the TGI (A2780) was “Active”. It also gave a pIC50 [8] of less than 5.00, an Activity [9] of 93% and a pIC50 [10] of less than 5.00. For the same compound, the pIC50 (C-33-A) was 7.21, the Activity [11] was 132% and the Activity [12] was 39%. It also gave a pIC50 (NCI-H146) of 6.47, a pIC50 (SN12C) of 7.21 and a pIC50 (BT-474) of 6.81. It also gave an Activity [13] of 74%, a pIC50 [14] of less than 5.00 and a half-life [15] of 300 min. The half-life [16] was 276 min, the pIC50 (MOLM-13) was 7.66 and the Activity [17] was “Toxic”. It also gave a pIC50 (SU-DHL-6) of 7.30.
